Laboratory results published in paper PMC6540510 (Pulmonary Circulation, 2019).
Like-named read-outs stand apart in the source and are kept apart here.

Tests used:
[1] = cited from earlier work
[2] = co-administered with lopinavir and ritonavir, healthy individuals; cited from earlier work
[3] = type: in vivo; conditions: human, plasma, 0.5 mg; for Tmax: adults with HIV
Outline: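 Adults with HIV on stable fixed-dose background ART for ≥6 weeks received a single oral 0.5 mg dose in the morning after a ≥10 h fast, then a further 4-h fast. Plasma was sampled at baseline and 0.5–48 h. Analysis was by HPLC-MS/MS with internal standards (LLOQ 2 µg/L). Cmax was derived non-compartmentally and summarised as geometric mean with %CV.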

[4] = type: in vivo, human; conditions: single 0.5 mg dose
Outline: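 Single oral 0.5 mg dose was given fasted on top of stable background ART, with plasma sampled to 48 h and assayed by HPLC-MS/MS. AUC(0–∞) was derived non-compartmentally. ANOVA on log-transformed AUC gave LS-mean ratios versus historical healthy-volunteer data (n = 80; fed and fasted states), re-transformed, with 90% CIs.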

[5] = cited from earlier work; remark: listed apart in the source
[6] = Safety and tolerability; type: in vivo, human
Outline: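 HIV-infected adults (n = 41 treated) on stable background ART received a single fasted oral 0.5 mg dose. Treatment-emergent adverse events, vital signs, ECG and laboratory parameters were recorded. Supine and/or sitting blood pressure was measured regularly, generally at the blood-sampling times (0.5–48 h post-dose).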

[7] = co-administration of ketoconazole, single 0.5 mg riociguat, 16 healthy volunteers; cited from earlier work
[8] = sildenafil 100 mg single dose with ritonavir 500 mg twice daily; cited from earlier work
[9] = tadalafil 20 mg with ritonavir 200 mg twice daily; cited from earlier work
[10] = single 0.5 mg dose, adults with HIV
[11] = single 0.5 mg dose, adults with HIV, all background regimens, total n = 41
[12] = single 0.5 mg dose, adults with HIV, background abacavir/dolutegravir/lamivudine (TRIUMEQ), n = 8
[13] = single 0.5 mg dose, adults with HIV, background efavirenz/emtricitabine/tenofovir disoproxil (ATRIPLA), n = 8
[14] = single 0.5 mg dose, adults with HIV, background elvitegravir/cobicistat/emtricitabine/tenofovir disoproxil (STRIBILD), n = 8
[15] = single 0.5 mg dose, adults with HIV, background emtricitabine/rilpivirine/tenofovir disoproxil (COMPLERA), n = 8
[16] = single 0.5 mg dose, adults with HIV, background ritonavir-boosted triple regimen, n = 9

For `COC(=O)Nc1c(N)nc(-c2nn(Cc3ccccc3F)c3ncccc23)nc1N` [M1], the “biologic activity relative to riociguat” value [1] is listed as “one-tenth to one-third”.
In the case of `COc1ccccc1Oc1c(NS(=O)(=O)c2ccc(C(C)(C)C)cc2)nc(-c2ncccn2)nc1OCCO` [bosentan], the “plasma concentrations on co-administration” value [2] is given as “increased plasma concentrations”.
In the case of `COC(=O)N(C)c1c(N)nc(-c2nn(Cc3ccccc3F)c3ncccc23)nc1N` [riociguat], the Cmax ([3]; oral) is reported as 0.0142 to 0.0204 µg/mL, the Tmax ([3]; oral, median tmax, range across the five background antiretroviral groups, single 0.5 mg dose) is reported as 1 to 1.27 h and the Tmax ([3]; po, tmax, single 0.5 mg oral dose, background abacavir/dolutegravir/lamivudine (TRIUMEQ), median (range), n = 8) is reported as 1.27 h. The Tmax ([3]; po, tmax, single 0.5 mg oral dose, background efavirenz/emtricitabine/tenofovir disoproxil (ATRIPLA), median (range), n = 8) was 1 h, the Tmax ([3]; po, tmax, single 0.5 mg oral dose, background elvitegravir/cobicistat/emtricitabine/tenofovir disoproxil (STRIBILD), median (range), n = 8) was 1.03 h and the Tmax ([3]; po, tmax, single 0.5 mg oral dose, background emtricitabine/rilpivirine/tenofovir disoproxil (COMPLERA), median (range), n = 8) was 1.03 h. For the same compound, the Tmax ([3]; po, tmax, single 0.5 mg oral dose, background ritonavir-boosted triple regimen, median (range), n = 8) was 1.03 h, the “riociguat exposure (AUC) compared with historical healthy volunteers” value ([4]; administered with abacavir/dolutegravir/lamivudine) was “increased by approximately threefold” and the “riociguat exposure (AUC) compared with historical healthy volunteers” value ([4]; administered with ritonavir-boosted triple regimen) was “slightly increased”. For the same compound, the “riociguat exposure (AUC) compared with historical healthy volunteers” value ([4]; co-administered with efavirenz/emtricitabine/tenofovir disoproxil) was “similar”, the “riociguat exposure (AUC) compared with historical healthy volunteers” value ([4]; co-administered with efavirenz/emtricitabine/tenofovir disoproxil, listed as Riociguat) was “no apparent change” and the bioavailability [5] was over 90%. For the same compound, the “fraction of the dose eliminated by oxidative biotransformation” value [5] was 27–71%, the mean half-life ([5]; healthy individuals) was “approximately 7 h” and the mean half-life ([5]; patients with PAH) was “approximately 12 h”. For the same compound, the “AEs considered related to riociguat” value ([6]; headache and stomach cramps, all resolved by study end) was “Four AEs were considered related to riociguat in three participants”, the “AEs related to decreased blood pressure or hypotension” value [6, 10] was “No AEs related to decreased blood pressure or hypotension were reported” and the “changes in vital signs, electrocardiogram, or laboratory parameters” value [6, 10] was “No clinically significant changes”. The “intensity of AEs” value [6, 10] was “mild or moderate”, the tolerability ([6]; single 0.5 mg dose, adults with HIV on stable background ART) was “well tolerated” and the “serious AEs, AEs leading to discontinuation, or deaths” value ([6]; single 0.5 mg dose, adults with HIV, n = 41) was “no serious AEs, AEs leading to discontinuation, or deaths”. The participants with headache ([6]; single 0.5 mg dose, adults with HIV, n = 41 (four participants)) was 10%, the “participants with a treatment-emergent AE” value ([6]; single 0.5 mg dose, adults with HIV, n = 41 (ten participants)) was 24% and the participants with fatigue ([6]; single 0.5 mg dose, adults with HIV, n = 41 (two participants)) was 5%. For the same compound, the “Any AE” value [6, 11] was 10 (24) n (%), the Diarrhea [6, 11] was 1 (2) n (%) and the Dizziness [6, 11] was 1 (2) n (%). The Fatigue [6, 11] was 2 (5) n (%), the Headache [6, 11] was 4 (10) n (%) and the Lip swelling [6, 11] was 1 (2) n (%). The Oral paresthesia [6, 11] was 1 (2) n (%), the Oropharyngeal pain [6, 11] was 1 (2) n (%) and the Pain [6, 11] was 1 (2) n (%). The Pyrexia [6, 11] was 1 (2) n (%), the Upper abdominal pain [6, 11] was 1 (2) n (%) and the Urethritis [6, 11] was 1 (2) n (%). For the same compound, the “Any AE” value [6, 12] was 2 (25) n (%), the Diarrhea [6, 12] was 0 n (%) and the Dizziness [6, 12] was 0 n (%). For the same compound, the Fatigue [6, 12] was 1 (13) n (%), the Headache [6, 12] was 1 (13) n (%) and the Lip swelling [6, 12] was 0 n (%). The Oral paresthesia [6, 12] was 0 n (%), the Oropharyngeal pain [6, 12] was 0 n (%) and the Pain [6, 12] was 0 n (%). The Pyrexia [6, 12] was 1 (13) n (%), the Upper abdominal pain [6, 12] was 0 n (%) and the Urethritis [6, 12] was 0 n (%). The “Any AE” value [6, 13] was 1 (13) n (%), the Diarrhea [6, 13] was 0 n (%) and the Dizziness [6, 13] was 0 n (%). The Fatigue [6, 13] was 0 n (%), the Headache [6, 13] was 0 n (%) and the Lip swelling [6, 13] was 0 n (%). The Oral paresthesia [6, 13] was 1 (13) n (%), the Oropharyngeal pain [6, 13] was 0 n (%) and the Pain [6, 13] was 0 n (%). For the same compound, the Pyrexia [6, 13] was 0 n (%), the Upper abdominal pain [6, 13] was 0 n (%) and the Urethritis [6, 13] was 0 n (%). The “Any AE” value [6, 14] was 2 (25) n (%), the Diarrhea [6, 14] was 0 n (%) and the Dizziness [6, 14] was 1 (13) n (%). The Fatigue [6, 14] was 1 (13) n (%), the Headache [6, 14] was 0 n (%) and the Lip swelling [6, 14] was 1 (13) n (%). For the same compound, the Oral paresthesia [6, 14] was 0 n (%), the Oropharyngeal pain [6, 14] was 0 n (%) and the Pain [6, 14] was 0 n (%). The Pyrexia [6, 14] was 0 n (%), the Upper abdominal pain [6, 14] was 0 n (%) and the Urethritis [6, 14] was 0 n (%). The “Any AE” value [6, 15] was 3 (38) n (%), the Diarrhea [6, 15] was 0 n (%) and the Dizziness [6, 15] was 0 n (%). For the same compound, the Fatigue [6, 15] was 0 n (%), the Headache [6, 15] was 1 (13) n (%) and the Lip swelling [6, 15] was 0 n (%). The Oral paresthesia [6, 15] was 0 n (%), the Oropharyngeal pain [6, 15] was 1 (13) n (%) and the Pain [6, 15] was 1 (13) n (%). The Pyrexia [6, 15] was 0 n (%), the Upper abdominal pain [6, 15] was 0 n (%) and the Urethritis [6, 15] was 1 (13) n (%). The “Any AE” value [6, 16] was 2 (22) n (%), the Diarrhea [6, 16] was 1 (11) n (%) and the Dizziness [6, 16] was 0 n (%). The Fatigue [6, 16] was 0 n (%), the Headache [6, 16] was 2 (22) n (%) and the Lip swelling [6, 16] was 0 n (%). The Oral paresthesia [6, 16] was 0 n (%), the Oropharyngeal pain [6, 16] was 0 n (%) and the Pain [6, 16] was 0 n (%). The Pyrexia [6, 16] was 0 n (%), the Upper abdominal pain [6, 16] was 1 (11) n (%) and the Urethritis [6, 16] was 0 n (%). For the same compound, the “increase in mean AUC0-∞ compared with controls” value [7] was 2.5 fold.
For `CCCc1nn(C)c2c(=O)[nH]c(-c3cc(S(=O)(=O)N4CCN(C)CC4)ccc3OCC)nc12` [sildenafil], the “increase in plasma AUC” value [8] is given as 11 fold.
In the case of `CN1CC(=O)N2[C@H](c3ccc4c(c3)OCO4)c3[nH]c4ccccc4c3C[C@@H]2C1=O` [tadalafil], the “change in Cmax” value [9] is listed as “no change” and the “increase in single-dose exposure” value [9] is listed as 124%.
